Results from ChEMBL document CHEMBL3632511, “Oxopyrido[2,3-d]pyrimidines as Covalent L858R/T790M Mutant Selective Epidermal Growth Factor Receptor (EGFR) Inhibitors” (ACS Med Chem Lett, 2015).
Each block holds one molecule with its values, some of them ahead of it.

Tests used:
[1] = tested on: NCI-H1975; test: Cytotoxicity against human NCI-H1975 cells harboring EGFR L858R/T790M double mutant assessed as inhibition of cell proliferation after 72 hrs by CellTiter-Glo assay; format: functional, cell-based; conditions: NCI-H1975, 72 h
[2] = Cytotoxicity against human HCC827 cells harboring EGFR 746 to 750 deletion mutant assessed as inhibition of cell proliferation after 72 hrs by CellTiter-Glo assay; format: functional, cell-based; conditions: HCC827, 72 h
[3] = tested on: A-431; test: Cytotoxicity against human A431 cells expressing wild-type EGFR assessed as inhibition of cell proliferation after 72 hrs by CellTiter-Glo assay; format: cell-based; conditions: A-431, 72 h
[4] = molecular target: Epidermal growth factor receptor (Homo sapiens, UniProt P00533, L858R/T790M); test: Inhibition of EGFR L858R/T790M double mutant phosphorylation in human NCI-H1975 cells after 60 mins by mesoscale multiplex assay; format: cell-based
[5] = molecular target: Epidermal growth factor receptor (Homo sapiens, UniProt P00533, 746-750DEL); test: Inhibition of EGFR 746 to 750 deletion mutant phosphorylation in human HCC827 cells after 60 mins by mesoscale multiplex assay; format: cell-based
[6] = molecular target: T1, Epidermal growth factor receptor (Homo sapiens, UniProt P00533); test: Inhibition of wild type EGFR phosphorylation in human A431 cells after 60 mins by mesoscale multiplex assay; format: cell-based, A-431
[7] = Selectivity ratio of IC50 for wild type EGFR phosphorylation in human A431 cells to IC50 for EGFR L858R/T790M double mutant phosphorylation in human NCI-H1975 cells; format: ADME, cell-based
[8] = Selectivity ratio of IC50 for wild type EGFR phosphorylation in human A431 cells to IC50 for EGFR 746 to 750 deletion mutant phosphorylation in human HCC827 cells; format: ADME, cell-based
[9] = Selectivity ratio of IC50 for human A431 cells expressing wild-type EGFR to IC50 for human NCI-H1975 cells harboring EGFR L858R/T790M double mutant; format: ADME, cell-based
[10] = Selectivity ratio of IC50 for human A431 cells expressing wild-type EGFR to IC50 for human HCC827 cells harboring EGFR 746 to 750 deletion mutant; format: ADME, cell-based
[11] = tested on: Mus musculus; test: In vivo inhibition of EGFR L858R/T790M double mutant phosphorylation in human NCI-H1975 cells xenografted in athymic nude mouse at 30 mg/kg, po measured at 4 hrs by mesoscale multiplex assay relative to control; format: functional
How it was run: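 Female athymic nude mice carried matrigel plugs holding 5 x 10⁶ H1975 cells, n = 3 per group. Control or compound given at 30 mg/kg po. Plugs and plasma taken 4 h after dosing. p-EGFR in plug measured by quantitative MSD assay, given as % p-EGFR/PRAS40 vs control.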

[12] = species: Rattus norvegicus; test: Hepatobiliary toxicity in Sprague-Dawley rat measured for 4 days; format: organism-based; conditions: in vivo, 96 h
[13] = Clearance in Sprague-Dawley rat at 1 mg/kg, iv; format: ADME, organism-based; conditions: Sprague-Dawley, in vivo
How it was run: (§1)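 Male Sprague Dawley rats, 3 animals per route; mean values. IV dose 1 mg/kg as a DMSO solution. Oral dose 10 mg/kg, in one of three vehicles by compound: 1% Pluronic F68/2% HPMC/15% HPBCD/82% water–methanesulfonic acid pH 4.5; 20% HPBCD/80% water–methanesulfonic acid pH 4.0; or 1% Pluronic F68/2% HPMC/97% water–methanesulfonic acid pH 4.0.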

[14] = Volume of distribution at steady state in Sprague-Dawley rat at 1 mg/kg, iv; format: ADME, organism-based; conditions: in vivo, read-out: Vdss; how it was run: as §1
[15] = Half life in Sprague-Dawley rat at 1 mg/kg, iv; format: ADME, organism-based; conditions: in vivo; how it was run: as §1
[16] = AUC (0 to infinity) in Sprague-Dawley rat at 10 mg/kg, po; format: ADME, organism-based; set-up: dose 10 mg/kg, route oral, time infinity; conditions: Sprague-Dawley, in vivo; how it was run: as §1
[17] = Oral bioavailability in Sprague-Dawley rat at 10 mg/kg; format: ADME, organism-based; conditions: Sprague-Dawley, in vivo; how it was run: as §1
[18] = tested on: human MDR1 (P-gp); test: Efflux ratio of permeability across pig LLC-PK1 cells transfected with human MDR1 gene; format: ADME, cell-based, Sus scrofa
[19] = tested on: NCI-H1975; test: Antitumor activity against human NCI-H1975 cells xenografted in athymic nude mouse assessed as tumor growth inhibition at 30 mg/kg, po qd administered for 2 weeks started on day 6 post tumor implantation measured on day 19 relative to control; format: functional; conditions: read-out: TGI
[20] = tested on: Mus musculus; test: In vivo inhibition of EGFR L858R/T790M double mutant phosphorylation in human NCI-H1975 cells xenografted in athymic nude mouse at 30 mg/kg, po measured at >12 hrs by mesoscale multiplex assay relative to control; format: functional
How it was run: (§2)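 Time-course PD in mice carrying matrigel plugs of H1975 cells after a single oral dose of 30 mg/kg. Tumor cell plugs and plasma harvested at 2, 4, 8, 12 and 24 h post dose. Plug p-EGFR measured, and plasma drug concentration taken for Cmax.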

[21] = tested on: Mus musculus; test: Toxicity in athymic nude mouse xenografted with human NCI-H1975 cells assessed as change in body weight at 30 mg/kg, po qd administered for 2 weeks started on day 6 post tumor implantation; format: organism-based; conditions: in vivo, 336 h
[22] = AUC (0 to infinity) in athymic nude mouse xenografted with human NCI-H1975 cells at 30 mg/kg, po; format: ADME, organism-based; set-up: dose 30 mg/kg, route oral, time infinity; conditions: in vivo
[23] = AUC (0 to t) in athymic nude mouse xenografted with human NCI-H1975 cells at 30 mg/kg, po qd administered for 2 weeks started on day 6 post tumor implantation; format: ADME, organism-based; conditions: in vivo
[24] = molecular target: T2, Tyrosine-protein kinase BTK (Homo sapiens, UniProt Q06187); test: Competitive binding affinity to human BTK at 1 uM in presence of immobilized ligand relative to control
How it was run: (§3)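 Kinase selectivity by competitive binding in the ScanMAX KINOMEscan panel of […] protein and lipid kinases. Compound tested at 1 μM; binding expressed as percentage of control (POC).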

[25] = Cmax in athymic nude mouse xenografted with human NCI-H1975 cells at 30 mg/kg, po measured at 2 hrs; format: ADME, organism-based; set-up: dose 30 mg/kg, route oral; conditions: in vivo; how it was run: as §2
[26] = molecular target: Dual specificity protein kinase TTK (Homo sapiens) (UniProt P33981); test: Competitive binding affinity to human TTK at 1 uM in presence of immobilized ligand relative to control; how it was run: as §3
[27] = molecular target: Tyrosine-protein kinase Blk (Homo sapiens, UniProt P51451); test: Competitive binding affinity to human BLK in presence of immobilized ligand
[28] = molecular target: T2, Tyrosine-protein kinase BTK; test: Competitive binding affinity to human BTK in presence of immobilized ligand
[29] = molecular target: T1, Epidermal growth factor receptor; test: Competitive binding affinity to human wild type EGFR in presence of immobilized ligand
[30] = molecular target: Epidermal growth factor receptor (Homo sapiens, UniProt P00533, T790M); test: Competitive binding affinity to human EGFR T790M mutant in presence of immobilized ligand; format: protein assay
[31] = molecular target: Receptor tyrosine-protein kinase erbB-2 (Homo sapiens, UniProt P04626); test: Competitive binding affinity to human ERBB2 in presence of immobilized ligand
[32] = molecular target: Receptor tyrosine-protein kinase erbB-4 (Homo sapiens, UniProt Q15303); test: Competitive binding affinity to human ERBB4 in presence of immobilized ligand
[33] = molecular target: Cyclin-G-associated kinase (Homo sapiens, UniProt O14976); test: Competitive binding affinity to human GAK in presence of immobilized ligand
[34] = molecular target: Tyrosine-protein kinase ITK/TSK (Homo sapiens, UniProt Q08881); test: Competitive binding affinity to human ITK in presence of immobilized ligand
[35] = molecular target: Tyrosine-protein kinase JAK1 (Homo sapiens, UniProt P23458); test: Competitive binding affinity to human JAK1 JH2 domain pseudokinase in presence of immobilized ligand
[36] = molecular target: Tyrosine-protein kinase JAK3 (Homo sapiens, UniProt P52333); test: Competitive binding affinity to human JAK3 in presence of immobilized ligand
[37] = molecular target: Dual specificity protein kinase TTK (Homo sapiens, UniProt P33981); test: Competitive binding affinity to human TTK in presence of immobilized ligand
[38] = molecular target: Tyrosine-protein kinase TXK (Homo sapiens, UniProt P42681); test: Competitive binding affinity to human TXK in presence of immobilized ligand
[39] = Fraction unbound in mouse plasma at 5 uM by rapid equilibrium dialysis method; format: ADME, cell-free
[40] = Fraction unbound in rat plasma at 5 uM by rapid equilibrium dialysis method; format: ADME, cell-free
[41] = Fraction unbound in human plasma at 5 uM by rapid equilibrium dialysis method; format: ADME, cell-free
[42] = Fraction unbound in dog plasma at 5 uM by rapid equilibrium dialysis method; format: ADME, cell-free, Canis lupus familiaris
[43] = tested on: human MDR1 (P-gp); test: Permeability across pig LLC-PK1 cells transfected with human MDR1 gene; format: ADME, cell-based, Sus scrofa; conditions: read-out: permeability
[44] = tested on: rat MDR1 (P-gp); test: Permeability across pig LLC-PK1 cells transfected with rat MDR1 gene; format: ADME, cell-based, Sus scrofa; conditions: read-out: permeability
[45] = tested on: rat MDR1 (P-gp); test: Efflux ratio of permeability across pig LLC-PK1 cells transfected with rat MDR1 gene; format: ADME, cell-based, Sus scrofa

Chain of Epidermal growth factor receptor (Homo sapiens, UniProt P00533, 746-750DEL) (P00533 whole entry, looked up, stated change not applied): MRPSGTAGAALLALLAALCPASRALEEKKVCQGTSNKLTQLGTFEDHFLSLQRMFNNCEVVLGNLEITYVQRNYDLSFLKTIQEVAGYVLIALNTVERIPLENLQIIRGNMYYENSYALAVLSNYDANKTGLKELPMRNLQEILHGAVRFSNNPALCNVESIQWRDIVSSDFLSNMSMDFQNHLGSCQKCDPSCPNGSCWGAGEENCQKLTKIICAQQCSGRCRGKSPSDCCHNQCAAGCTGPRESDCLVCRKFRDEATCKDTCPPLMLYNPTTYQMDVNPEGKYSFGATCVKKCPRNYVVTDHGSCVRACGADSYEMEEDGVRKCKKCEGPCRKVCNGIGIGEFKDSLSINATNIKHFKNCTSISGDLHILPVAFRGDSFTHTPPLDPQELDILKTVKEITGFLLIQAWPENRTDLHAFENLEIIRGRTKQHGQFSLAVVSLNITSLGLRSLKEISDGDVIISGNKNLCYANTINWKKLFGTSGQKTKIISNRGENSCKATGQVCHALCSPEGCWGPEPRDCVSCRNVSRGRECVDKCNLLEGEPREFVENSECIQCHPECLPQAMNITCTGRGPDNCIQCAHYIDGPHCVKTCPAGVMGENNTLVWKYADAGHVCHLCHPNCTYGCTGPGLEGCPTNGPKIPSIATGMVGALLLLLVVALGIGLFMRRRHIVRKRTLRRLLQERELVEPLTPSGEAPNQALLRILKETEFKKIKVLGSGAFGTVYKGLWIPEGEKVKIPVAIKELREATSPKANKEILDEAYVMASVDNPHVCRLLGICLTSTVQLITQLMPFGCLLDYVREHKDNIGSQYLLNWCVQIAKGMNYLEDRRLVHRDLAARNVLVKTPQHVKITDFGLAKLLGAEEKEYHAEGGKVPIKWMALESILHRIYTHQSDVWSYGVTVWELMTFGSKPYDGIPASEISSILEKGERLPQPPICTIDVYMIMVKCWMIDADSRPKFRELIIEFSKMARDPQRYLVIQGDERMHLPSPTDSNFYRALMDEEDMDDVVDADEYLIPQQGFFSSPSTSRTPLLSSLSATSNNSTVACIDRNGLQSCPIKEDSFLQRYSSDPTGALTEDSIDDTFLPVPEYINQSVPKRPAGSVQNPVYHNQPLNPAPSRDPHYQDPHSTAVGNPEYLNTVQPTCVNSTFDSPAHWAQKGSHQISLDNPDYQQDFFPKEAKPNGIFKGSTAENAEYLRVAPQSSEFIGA
T1 sequence (P00533 whole entry): as the sequence (P00533 whole entry, looked up, stated change not applied) above
T2 sequence (Q06187 whole entry): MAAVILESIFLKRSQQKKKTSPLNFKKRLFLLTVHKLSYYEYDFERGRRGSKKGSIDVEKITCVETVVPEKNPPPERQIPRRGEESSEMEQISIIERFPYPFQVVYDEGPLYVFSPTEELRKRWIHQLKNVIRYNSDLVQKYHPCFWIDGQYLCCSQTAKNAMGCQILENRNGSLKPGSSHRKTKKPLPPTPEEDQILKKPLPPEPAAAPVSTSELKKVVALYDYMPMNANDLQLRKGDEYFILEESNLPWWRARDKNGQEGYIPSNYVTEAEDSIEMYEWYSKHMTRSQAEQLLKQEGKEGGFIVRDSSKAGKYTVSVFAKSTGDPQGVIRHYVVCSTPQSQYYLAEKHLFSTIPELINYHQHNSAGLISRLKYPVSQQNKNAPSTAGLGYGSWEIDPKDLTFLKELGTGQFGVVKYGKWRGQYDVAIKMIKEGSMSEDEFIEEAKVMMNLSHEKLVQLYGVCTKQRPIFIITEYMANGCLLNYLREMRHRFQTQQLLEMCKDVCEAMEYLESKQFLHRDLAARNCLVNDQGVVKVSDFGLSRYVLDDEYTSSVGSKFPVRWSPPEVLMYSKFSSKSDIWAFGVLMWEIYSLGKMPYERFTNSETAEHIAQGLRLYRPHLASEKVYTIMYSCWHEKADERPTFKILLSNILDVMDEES
Chain of Epidermal growth factor receptor (Homo sapiens, UniProt P00533, L858R/T790M) (P00533 25-1210 T790M/L858R limits assumed): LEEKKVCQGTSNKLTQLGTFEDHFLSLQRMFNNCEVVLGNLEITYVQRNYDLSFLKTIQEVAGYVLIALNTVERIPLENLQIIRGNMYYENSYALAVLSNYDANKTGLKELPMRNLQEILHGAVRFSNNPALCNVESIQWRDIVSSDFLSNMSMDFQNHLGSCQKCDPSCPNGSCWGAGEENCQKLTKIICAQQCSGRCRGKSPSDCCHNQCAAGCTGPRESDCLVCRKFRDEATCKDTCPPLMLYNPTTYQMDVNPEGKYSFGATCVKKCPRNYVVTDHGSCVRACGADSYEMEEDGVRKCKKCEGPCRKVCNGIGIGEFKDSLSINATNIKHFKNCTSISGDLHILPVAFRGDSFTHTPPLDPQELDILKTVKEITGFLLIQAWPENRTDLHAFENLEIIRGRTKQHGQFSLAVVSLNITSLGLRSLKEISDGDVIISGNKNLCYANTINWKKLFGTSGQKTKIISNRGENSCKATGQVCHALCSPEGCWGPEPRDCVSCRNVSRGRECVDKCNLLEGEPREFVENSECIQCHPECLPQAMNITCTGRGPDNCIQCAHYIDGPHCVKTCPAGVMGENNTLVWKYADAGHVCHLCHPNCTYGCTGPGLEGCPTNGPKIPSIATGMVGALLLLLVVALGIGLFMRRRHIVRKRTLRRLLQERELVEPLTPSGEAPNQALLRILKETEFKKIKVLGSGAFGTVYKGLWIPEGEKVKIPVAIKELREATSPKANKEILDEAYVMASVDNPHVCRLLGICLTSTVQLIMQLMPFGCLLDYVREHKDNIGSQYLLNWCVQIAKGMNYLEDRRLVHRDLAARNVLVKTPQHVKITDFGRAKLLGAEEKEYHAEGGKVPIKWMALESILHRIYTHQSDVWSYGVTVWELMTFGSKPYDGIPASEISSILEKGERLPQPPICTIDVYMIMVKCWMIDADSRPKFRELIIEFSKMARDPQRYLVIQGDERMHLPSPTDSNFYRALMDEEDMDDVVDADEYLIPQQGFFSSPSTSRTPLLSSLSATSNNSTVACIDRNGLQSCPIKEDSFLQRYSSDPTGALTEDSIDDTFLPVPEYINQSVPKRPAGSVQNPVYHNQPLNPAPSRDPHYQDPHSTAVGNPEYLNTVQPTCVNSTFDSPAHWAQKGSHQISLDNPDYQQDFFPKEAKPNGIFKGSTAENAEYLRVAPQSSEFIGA
Chain of Tyrosine-protein kinase ITK/TSK (Q08881 whole entry, the tested form may be a part): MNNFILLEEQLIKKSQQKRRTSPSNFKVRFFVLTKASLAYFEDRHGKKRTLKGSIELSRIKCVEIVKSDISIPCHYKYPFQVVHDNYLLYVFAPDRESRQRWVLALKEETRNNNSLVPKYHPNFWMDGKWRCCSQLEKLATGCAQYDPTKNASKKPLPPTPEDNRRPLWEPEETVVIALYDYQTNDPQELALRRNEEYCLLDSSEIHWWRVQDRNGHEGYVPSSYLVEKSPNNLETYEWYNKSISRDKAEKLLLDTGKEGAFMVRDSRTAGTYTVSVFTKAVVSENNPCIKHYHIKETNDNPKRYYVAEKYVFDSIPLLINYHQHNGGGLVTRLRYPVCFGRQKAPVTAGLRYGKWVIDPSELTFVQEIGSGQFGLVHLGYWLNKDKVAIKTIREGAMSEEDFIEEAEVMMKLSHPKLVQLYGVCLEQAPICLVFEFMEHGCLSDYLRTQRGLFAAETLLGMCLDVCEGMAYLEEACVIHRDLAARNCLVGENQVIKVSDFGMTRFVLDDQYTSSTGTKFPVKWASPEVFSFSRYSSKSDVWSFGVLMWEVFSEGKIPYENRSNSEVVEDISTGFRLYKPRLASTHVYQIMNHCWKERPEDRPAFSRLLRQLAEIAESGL

IC50 [4]: 4 nM
IC50 [5]: 12 nM
IC50 [6]: 386 nM
clearance [13]: 177 mL/min/kg
Vd [14]: 7.8 L/kg
half-life [15]: 3 h
AUC(0-inf) [16]: 0.18 µM·h
bioavailability [17]: 9.5%
Compound: C=CC(=O)Nc1cccc(-n2c(=O)cc(C)c3cnc(Nc4ccc(N5CCN(C)CC5)cc4OC)nc32)c1
IC50 [1]: 4 nM
IC50 [2]: 12 nM
IC50 [3]: 1200 nM
Ratio IC50 [7]: 100
Ratio IC50 [8]: 100
Ratio IC50 [9]: > 100
Ratio IC50 [10]: > 100
inhibition in vivo at 30 mg/kg [11]: 90%
Activity [12]: Toxic

efflux ratio [18]: > 37
IC50 [5]: 9 nM
IC50 [6]: 1050 nM
clearance [13]: 150 mL/min/kg
Vd [14]: 22 L/kg
half-life [15]: 4.5 h
AUC(0-inf) [16]: 0.66 µM·h
bioavailability [17]: 10%
AUC(0-inf) [22]: 0.33 µM·h
AUC(0-t) at 336 h [23]: 0.56 µM·h
Activity [24]: 17%
Cmax [25]: 100 nM
Activity [26]: 4%
Kd [27]: 320 nM
Kd [28]: 290 nM
Kd [29]: 220 nM
Kd [30]: 0.96 nM
Kd [31]: 220 nM
Kd [32]: 130 nM
Kd [33]: 430 nM
Kd [34]: 140 nM
Kd [35]: 2800 nM
Kd [36]: 30 nM
Kd [37]: 81 nM
Kd [38]: 410 nM
fraction unbound at 5 µM [39]: 0.25
fraction unbound at 5 µM [40]: 0.27
fraction unbound at 5 µM [41]: 0.54
fraction unbound at 5 µM [42]: 0.46
Papp [43]: 10 ×10⁻⁶ cm/s
Papp [44]: 10 ×10⁻⁶ cm/s
efflux ratio [45]: > 37
Compound: C=CC(=O)Nc1cccc(-n2c(=O)cc(C)c3cnc(Nc4ccc(OCCN(C)C)cc4OC)nc32)c1
IC50 [1]: 4 nM
IC50 [2]: 28 nM
IC50 [3]: 2400 nM
Ratio IC50 [7]: > 100
Ratio IC50 [8]: > 100
inhibition in vivo at 30 mg/kg [11]: 90%
inhibition in vivo at 30 mg/kg [19]: 90%
Activity [12]: Non-toxic
inhibition in vivo at 30 mg/kg [20]: > 50%
Activity [21]: Non-toxic

IC50 [4]: 3 nM
IC50 [5]: 3 nM
IC50 [6]: 50 nM
clearance [13]: 148 mL/min/kg
Vd [14]: 19 L/kg
half-life [15]: 1.4 h
AUC(0-inf) [16]: 0.18 µM·h
bioavailability [17]: 6.6%
Compound: C=CC(=O)Nc1cccc(-n2c(=O)ccc3cnc(Nc4ccc(N5CCN(C)CC5)cc4OC)nc32)c1
IC50 [1]: 8 nM
IC50 [2]: 4 nM
IC50 [3]: 5230 nM
Ratio IC50 [7]: 17
Ratio IC50 [8]: 17

The remaining lines, values behind:

Compound: C=CC(=O)Nc1cccc(-n2c(=O)cc(C)c3cnc(Nc4ccc(N5CCOCC5)cc4OC)nc32)c1
IC50 [1]: > 10000 nM

Compound: C=CC(=O)Nc1cccc(-n2c(=O)cc(C)c3cnc(Nc4ccc(N5CCN(C)CC5)cc4)nc32)c1
IC50 [1]: 4 nM
IC50 [2]: 7 nM
IC50 [3]: > 3000 nM
inhibition in vivo at 30 mg/kg [11]: 5%

Compound: C=CC(=O)Nc1cccc(-n2c(=O)c(OC)c(C)c3cnc(Nc4ccc(N5CCN(C)CC5)cc4OC)nc32)c1
IC50 [1]: 10 nM
IC50 [2]: 41 nM
IC50 [3]: 1390 nM
